M1 antag: M1 muscarinic receptor (rat) antagonism. P08482. CHO-M1 cells, Fluo-4 calcium, ACh EC80 antagonist mode; stronger effect = lower value. B-score at 10 µM. 3.4% of 64,000 active. AID 628;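 active means calcium fluorescence response, raw or row-and-column corrected B-score, differing from the plate sample mean either way at a set confidence level, mostly lower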
Htt clearance: compounds clearing mutant huntingtin protein; 0.42% of 47,000 active; inhibition, % at 1.5 µM; HeLa Exon1htt(103Q)mCFP, aggregate imaging; zero = plate's median compound well;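 active means inhibition of aggregate fluorescence above about 70%, also judged a hit by eye on the cell image, limit read from the data, passing the limit was not always enough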;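 further: cells exposed to compound for three days before fixation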
M1 ag: activates the M1 muscarinic receptor. CHO-M1 cells, Fluo-4 calcium fluorescence, agonist mode; stronger effect = higher value. B-score at 10 µM. 3% of 64,000 active. AID 626;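 active means fluorescence rise, raw or as B-score row- and column-corrected plate score, outside the 99.7% band of its plate's samples, either direction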
AP complement: alternative pathway complement inhibition, orthogonal assay; 0.08% of 62,000 active; Human serum alternative complement pathway, LPS-coated ELISA, C3 deposition; tested in compound mixtures; inhibition, % at 5 µM;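 active means inhibition above 30% in each of the two pooled mixtures holding the compound, so the lower value exceeds 30%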;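 further: 0% = serum in Mg-EGTA without compound and 100% = EDTA serum blank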
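Test system: human serum complement alternative pathway, C3 deposition onto LPS / Medium: Mg2+-EGTA GVB++ buffer containing human serum at 1:15 dilution / Probe or stimulus: Plate-bound LPS / Times: 1 h at 37 °C / Signal: ELISA with HRP anti-human C3 antibody, TMB substrate, absorbance 450 nm / Measure: percent inhibition / Repeats: two pool placements per compound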
D1 allo mod: allosterically modulates the human D1 dopamine receptor | P21728 | HEK293 D1, CRE-luciferase, dopamine EC30 potentiation; actives deviate in either direction | B-score at 10 µM | 5.9% of 58,000 active;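 active means luminescence count or its row- and column-corrected plate score outside the 99.7% band of the plate's sample wells, on either side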
Target sequence (P21728 whole entry, looked up): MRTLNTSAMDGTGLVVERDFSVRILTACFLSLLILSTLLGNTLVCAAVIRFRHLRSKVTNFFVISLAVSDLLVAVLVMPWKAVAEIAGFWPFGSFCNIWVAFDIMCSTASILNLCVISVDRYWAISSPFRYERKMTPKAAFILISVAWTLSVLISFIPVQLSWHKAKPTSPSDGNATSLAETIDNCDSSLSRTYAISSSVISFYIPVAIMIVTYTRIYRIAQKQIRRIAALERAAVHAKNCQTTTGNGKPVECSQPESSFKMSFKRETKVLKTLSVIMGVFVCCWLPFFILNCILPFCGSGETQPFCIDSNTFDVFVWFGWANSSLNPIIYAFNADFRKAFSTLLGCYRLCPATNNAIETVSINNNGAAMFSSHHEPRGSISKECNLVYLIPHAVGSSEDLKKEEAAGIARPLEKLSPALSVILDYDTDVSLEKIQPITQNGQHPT
* marks the source's active call; other numbers are inactive results; / = no result given. In the library only some 9% were active in any assay of this set; here they are far more common.

SMILES | M1 antag | Htt clearance | M1 ag | AP complement | D1 allo mod
Cc1onc(-c2ccccc2)c1C(=O)N1CCCc2ccccc21 | -0.248 | / | -1.06 | 31.9* | 0.601
COc1cccc(C(=O)Nc2ccc(NC(=O)C(C)(C)C)cn2)c1 | -0.31 | -15.4 | -1.08 | 2.5 | -6.32*
Cc1ccc(S(=O)(=O)N2CCCC(C(=O)N(Cc3cccs3)C3CC3)C2)cc1 (centres undefined) | 0.317 | / | 0.104 | 13.3 | /
COc1ccccc1C1C(C#N)=C(N)N(c2cccnc2)C2=C1C(=O)CC(C)(C)C2 (centres undefined) | / | -16.7 | / | / | /
c1ccc2c(c1)CCN(c1nc3cc4c(cc3s1)OCCO4)C2 | -0.382 | 28.4 | 0.0405 | 10.7 | -6.09*
Cc1sc2nc(CN(C(=O)c3cccs3)C3CCCC3)[nH]c(=O)c2c1C | 1.95* | -49.0 | 0.661 | -16.4 | 0.0955
CC(=O)Nc1sc2c(c1CN1CCN(c3ccccn3)CC1)CCCC2 | -0.535 | / | -0.299 | -2.3 | -3.28*
CCN1CCCC1CNC(=O)c1nn(-c2ccc(C)cc2)c(=O)c2c1c1ccccc1n2C (centres undefined) | -0.00536 | / | -0.804 | 10.9 | -1.8
COc1ccc(C2NC3=C(CCC3)C3(C#N)C4(N=C(N)C23C#N)OCCO4)cc1 (centres undefined) | 0.0309 | -25.1 | -0.0593 | -3.7 | -3.54*
Cn1cnnc1SCc1ccc(-c2ccc(Br)cc2)o1 | -0.546 | 21.5 | 0.00604 | 5.0 | -0.323
COC(=O)CSc1nnc(SCc2ccc(OC)cc2)s1 | -0.305 | 26.8 | 0.338 | 13.9 | -2.3*
COC(=O)c1ccc(C(=O)OC)c(NC(=O)c2oc(C)nc2C)c1 | -0.512 | / | -0.509 | 13.7 | 0.795
Cc1onc(-c2ccccc2)c1C(=O)Nc1ccc2c(c1)OCCO2 | 0.0171 | / | -0.0679 | 5.4 | -1.51
COC(=O)c1c(NC(C)=O)sc2c1CCCC2 | 0.202 | / | 0.0469 | -10.9 | 5.53*
CC1CC(C)CN(c2cc(=O)n(Cc3ccc(F)cc3)c(=O)[nH]2)C1 (centres undefined) | / | 20.4 | / | / | /
O=C(CSc1nccc2ccccc12)N1CCN(c2ccccn2)CC1 | -0.0135 | 15.3 | -0.000685 | 28.4 | -1.15
O=C(CSc1nnnn1-c1cccc2c1CCCC2)NC1CCCC1 | / | 12.2 | / | / | /
CN1C(=S)SC(/[N+]([O-])=C/c2cccnc2)C1(C)C (centres undefined) | -0.499 | / | 0.0266 | 25.7 | -6.01*
CC(=O)Nc1cccc(NC(=O)c2cc3ccccc3o2)c1 | -0.267 | -17.1 | 3.92 | -8.3 | /
CCOC(=O)C1CCCN(C(=O)CSc2nccn2C)C1 (centres undefined) | -0.261 | / | -0.0432 | 10.3 | /
CCN(CCCNS(=O)(=O)c1ccc2c(c1)CCN2C(C)=O)c1cccc(C)c1 | -1.98 | 34.3 | -0.124 | 6.8 | -0.247
Cc1cc(N)n(-c2ccccc2)n1 | -0.266 | -38.4 | -1.5 | 8.8 | 0.874
Cc1ccc(C(=O)N(CC(=O)NC2CCCC2)Cc2cccs2)s1 | 0.442 | -5.0 | 0.138 | 16.8 | -0.381
Nc1c(N2CCOCC2)cc(Cl)c2nonc12 | 0.649 | / | 0.415 | -10.4 | -4.83*
COc1ccccc1N1C(=O)c2ccccc2NC1C(OC)OC (centres undefined) | / | 16.1 | / | / | /
SMILES | M1 antag | Htt clearance | M1 ag | AP complement | D1 allo mod
O=C(c1ccc(Oc2ccccc2)cc1)c1nc2c(n1O)CCCC2 | / | -2.1 | / | / | /
CCOC(=O)Cc1csc(NC(=O)COc2ccccc2)n1 | -1.02 | / | -1.4 | 7.2 | 0.0477
COc1cc2nc(N(C)C)nc(N)c2cc1OC | 0.958 | / | -0.485 | -0.9 | -4.64*
c1ccc(-c2noc(-c3ccc4ccccc4c3)n2)cc1 | 0.32 | / | -0.0735 | 8.0 | -6.96*
CCOC(=O)c1sc(NC(=O)CSc2nccc(C)n2)c(C#N)c1C | / | 34.6 | / | / | /
O=C(c1cc2ccccc2o1)N1CCN=C1SCc1cccnc1 | -0.102 | / | -0.871 | 8.0 | -1.81*
CCOC(=O)C1=C(C)NC(=O)NC1c1cccnc1 (centres undefined) | 0.453 | / | -0.6 | 4.9 | -7.79*
COC(=O)[C@@H](NC(=O)NCc1ccccc1Cl)C(C)C | -0.61 | 1.6 | 0.889 | 0.8 | -0.0503
O=C(Nc1nc2ccccc2[nH]1)c1ccc(F)cc1 | -0.0192 | -35.0 | 0.0377 | -0.7 | -6.41*
COCCN1CN=C(Nc2nc(C)c3ccc(C)cc3n2)NC1 | -7.3* | / | 0.267 | 19.4 | -0.559
COc1cc(S(=O)(=O)NCc2ccccc2)ccc1F | 0.509 | / | 0.528 | 0.9 | 0.579
c1ccc(-c2cn3c4c(sc3n2)CCCC4)cc1 | 0.0999 | / | -0.114 | 0.9 | -9.94*
Cc1ccc(/C=C2\OC(=O)c3ccccc32)cc1 | / | 0.1 | / | / | /
CCOC(=O)C1=C(CN2c3ccccc3CC2C)NC(=O)NC1c1ccccc1 (centres undefined) | / | -9.7 | / | / | /
CC(C(=O)Nc1ccc2c(c1)OCO2)N(c1ccc(Cl)cc1)S(C)(=O)=O (centres undefined) | -0.616 | -39.7 | 0.197 | -1.5 | 0.245
Cc1oc(-c2cccc(Cl)c2)nc1CN1CCC(C(=O)N2CCN(c3ccccn3)CC2)CC1 | -1.77 | / | 2.8 | 5.2 | -0.804
COc1ccc(S(=O)(=O)Nc2cc(C)on2)cc1OC | 0.285 | 35.8 | -0.0105 | 7.5 | -2.8*
Cc1cc(=O)[nH]c(S/C=C/c2ccccc2)n1 | -0.188 | 17.5 | 0.314 | 5.4 | -2.7
COc1ccc(-c2noc(-c3cccc(Cl)c3)n2)cc1OC | 0.772 | / | -1.56 | 5.4 | -1.44
c1ccc(-c2noc(-c3cccc4ccccc34)n2)nc1 | 0.487 | 20.4 | -0.471 | 24.0 | -2.84*
O=C(Nc1nc2ccccc2[nH]1)c1ccccc1F | 0.191 | 68.5 | -0.82 | 16.5 | -7.94*
O=C(c1ccccc1Br)N1CCN(c2ccccc2)CC1 | -0.0117 | -22.6 | 0.378 | -1.5 | 0.0356
CC12CCC(=O)N1c1ccccc1C(=O)N2c1ccccc1 (centres undefined) | 2.28* | / | 1.05 | 2.0 | -0.571
COc1ccc(-c2onc3ccc(Cl)cc23)cc1OC | 0.265 | 57.3 | 1.74 | 7.5 | 12.8*
CCCn1nnc(NC(=O)COc2ccc(C3CCCCC3)cc2)n1 | -0.203 | 18.6 | -0.713 | -6.6 | -1.09
SMILES | M1 antag | Htt clearance | M1 ag | AP complement | D1 allo mod
Cn1c(=O)c2c(nc(Br)n2C)n(C)c1=O | 0.694 | -24.2 | -0.0186 | 4.7 | -1.63*
COc1cccc(C2NC(=O)NC(O)(C(F)(F)F)C2C(=O)c2cccnc2)c1OC (centres undefined) | 0.787 | / | 1.87 | 12.7 | 1.9
COc1ccc(N2CCN(c3ncnc4nc[nH]c34)CC2)cc1 | 0.0953 | / | -2.34 | 20.2 | 3.21
CCOC(=O)c1nc(NCc2cccnc2)c2ccccc2n1 | 0.251 | 47.3 | 0.416 | 2.7 | 2.71*
Cc1cc2cc(CN(C(=O)C3CC3)C3CCCC3)c3nnnn3c2cc1C | 0.142 | / | -0.28 | 3.7 | 2.33
CC(=O)Oc1ccccc1C(=O)Oc1ccc(/C=N/n2cnnc2)cc1 | 0.208 | -25.7 | -1.04 | 14.6 | -3.3*
c1ccc(-c2nc(-c3ccccn3)no2)cc1 | / | -29.1 | / | / | /
Cc1nnc(NC(=O)Cc2ccc(OCc3c(C)noc3C)cc2)s1 | -0.213 | 20.2 | 0.0639 | -5.3 | -3.05*
COc1ccc(N2CCCn3c2nc2c3c(=O)n(CCc3ccccc3)c(=O)n2C)cc1 | -0.155 | / | 0.078 | 2.8 | -2.78*
COc1ccccc1CNC(=O)C(C)NS(=O)(=O)c1ccc(Br)cc1 (centres undefined) | / | -80.0 | / | / | /
